# Hits are enriched below; roughly 3.8% of the tested compounds scored in any of these assays.
# KCNQ1 act: potentiators or activators of KCNQ1 channel, primary screen, cell-based, thallium flux, high-throughput. 310,000 compounds, 0.35% hits. Potassium voltage-gated channel subfamily KQT member 1 (Homo sapiens), P51787. B-score at 10 µM. CHO-K1 KCNQ1, thallium flux FluxOR fluorescence; active compounds read high;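 active = fluorescence ratio B-score, a plate-corrected score, at least three library SD, with initial intensity B-score within 5 SD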
# Target sequence (P51787 whole entry, looked up): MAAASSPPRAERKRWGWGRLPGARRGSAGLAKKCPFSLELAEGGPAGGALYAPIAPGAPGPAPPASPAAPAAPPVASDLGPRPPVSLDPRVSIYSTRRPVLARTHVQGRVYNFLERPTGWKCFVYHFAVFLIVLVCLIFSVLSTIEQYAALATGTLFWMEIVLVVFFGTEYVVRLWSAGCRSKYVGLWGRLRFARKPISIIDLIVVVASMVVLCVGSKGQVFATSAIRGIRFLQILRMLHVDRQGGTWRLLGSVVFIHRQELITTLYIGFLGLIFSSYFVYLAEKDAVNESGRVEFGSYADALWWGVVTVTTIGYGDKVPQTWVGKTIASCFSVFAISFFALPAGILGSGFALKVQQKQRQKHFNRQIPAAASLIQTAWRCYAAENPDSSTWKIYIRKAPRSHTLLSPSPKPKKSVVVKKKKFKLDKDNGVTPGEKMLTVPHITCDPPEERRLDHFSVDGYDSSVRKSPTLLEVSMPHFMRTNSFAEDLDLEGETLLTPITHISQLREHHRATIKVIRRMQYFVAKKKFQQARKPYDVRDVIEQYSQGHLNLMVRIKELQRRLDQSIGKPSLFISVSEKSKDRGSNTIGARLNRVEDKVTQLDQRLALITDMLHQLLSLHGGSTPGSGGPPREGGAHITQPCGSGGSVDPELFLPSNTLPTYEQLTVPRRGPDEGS
#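 System: CHO-K1 cells stably expressing KCNQ1 / Medium: assay buffer for compound exposure, DMSO matched across wells / Reagent: thallium- and potassium-containing depolarizing buffer / Compound: one concentration, matched DMSO / Incubation: 20 min compound pretreatment at room temperature / Measured by: kinetic FluxOR fluorescence, 10 s baseline plus 110 s post-stimulus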
# Kir21 block: inhibitors of mouse Kir2.1 inward-rectifier potassium channel; Inward rectifier potassium channel 2 (Mus musculus), P35561; HEK293-Kir2.1, FluxOR thallium flux fluorescence; active compounds read low; B-score at 10 µM; 310,000 compounds, 0.85% hits; AID 1672, 2009;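 active = fluorescence ratio B-score at or below minus 3 SD of library scores, with starting-brightness B-score within 2 SD, cut at about -4.2 in these data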;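 note: channel flux triggered by added potassium and thallium sulfate stimulus; B-score of peak minus minimum fluorescence over baseline after thallium stimulus; more negative B-score means stronger Kir2.1 block with less thallium influx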
# hERG protect: hERG rescue from dofetilide block, primary screen, cell-based, CHO-hERG, FluxOR thallium flux, dofetilide IC70 | activation (rescue from dofetilide block), less the hit threshold, % at 10 µM | 310,000 compounds, 0.51% hits | dofetilide IC70 present;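 active = activation above the mean of controls blocked by dofetilide plus 5 SD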;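 note: thallium influx through hERG after potassium depolarization seen as dye fluorescence rise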
# KCNK9 inh: KCNK9 potassium channel inhibitors, primary screen, HEK293 cells, thallium flux. Potassium channel subfamily K member 9 (Homo sapiens), Q9NPC2. FluxOR thallium flux fluorescence; active compounds read low. B-score at 10 µM. 310,000 compounds, 1.2% hits;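 active = ratio B-score over 3 SD below the library mean, with starting fluorescence within 5 SD of its mean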;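 note: negative B-score means less thallium flux so channel inhibition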
# KCNQ1 block: inhibitors of human KCNQ1 channel, primary screen, cell-based, thallium flux, high-throughput; Potassium voltage-gated channel subfamily KQT member 1 (Homo sapiens), P51787; CHO-K1 KCNQ1, FluxOR thallium flux fluorescence; active compounds read high; B-score at 10 µM; 310,000 compounds, 1.3% hits; AID 2642, 2010;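 active = compounds whose thallium flux B-score, printed positive for inhibition, exceeds three library SD while starting fluorescence stays within three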;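 note: channel opened by potassium depolarization with thallium stimulus after 20 min compound exposure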
# KCNK3 inh: human KCNK3 channel inhibitors, primary screen, CHO cells, FluxOR thallium flux, B-score; FluxOR fluorescence; active compounds read low; B-score at 10 µM; 340,000 compounds, 0.84% hits;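 active = B-score under library mean minus 4 SD, starting fluorescence ratio at most library mean plus 5 SD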;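 note: more negative B-score means stronger inhibition of thallium flux through KCNK3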
# KCNK9 inh conf: KCNK9 potassium channel inhibitors, confirmation, HEK293 cells, thallium flux, duplicate; FluxOR thallium flux fluorescence; inhibition, % at 10 µM; AID 492992, 2010; 4,900 compounds, 43% hits; shares compounds with KCNK9 inh;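 active = thallium signal inhibited by more than 5 SD of the compound-free buffer control wells, on both duplicate plates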;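 note: 0% = assay buffer control wells without compound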
# Kir2-1 spec: mouse Kir2.1 channel inhibition, confirmation, selectivity assay for KCNK9 modulator project, cell-based, HEK293, thallium flux | shares compounds with KCNK9 inh | Kir2.1 cells, FluxOR thallium flux fluorescence | inhibition, % at 10 µM | 4,900 compounds, 4% hits | AID 492993, 2010;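 active = thallium signal drop more than 5 SD beyond the mean of the no-compound control wells, seen in both duplicate plates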;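 note: signal is fluorescence rise after thallium addition divided by baseline fluorescence; plate controls were assay buffer only for no effect and full block by chlorpromazine control for full effect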
# KCNK9 uninduced: thallium flux in non-induced HEK293 cells, confirmation, counter-screen for KCNK9 inhibitor project, cell-based, second counter screen, non-induced KCNK9-HEK293. shares compounds with KCNK9 inh. FluxOR thallium flux. inhibition, % at 10 µM. 4,900 compounds, 40% hits. AID 492997, 2010;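 active = thallium signal drop beyond 5 SD of the untreated control mean, on both duplicate plates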;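 note: plate controls were buffer only IC0 wells for no effect and SID17386958 at its maximal inhibitory level for full effect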
# The depositor's hits bear a star; i = inactive; . = not tested or not shown.
SMILES,KCNQ1 act,Kir21 block,hERG protect,KCNK9 inh,KCNQ1 block,KCNK3 inh,KCNK9 inh conf,Kir2-1 spec,KCNK9 uninduced
CCCCN(CC)C(=O)CSc1nc2n[nH]c(C)c2c(=N)n1-c1cccc(C)c1,i,-0.4,-3,-9.2*,i,i,34%*,i,i
Cc1ccc(NC(=S)N(CCCN2CCCC2)Cc2cccn2Cc2ccc(Cl)cc2)cc1C,i,-0.84,-16,i,i,i,.,.,.
CCCN1CCCc2cc(CN(CCCN3CCOCC3)C(=O)Nc3ccc(OCC)cc3)ccc21,i,0.02,-1,i,i,i,i,i,i
CC(O)CNCCNCc1c(OCc2ccccc2)ccc2ccccc12 (stereo not given),i,-4.1,-14,i,i,i,.,.,.
COc1ccc(C(=O)NC2CCCc3c2cnn3-c2cccc(C)c2C)o1 (stereo not given),i,-0.75,-19,i,i,i,.,.,.
Cc1cccn2c(=O)c(/C=C(\C#N)C(=O)NCc3ccco3)c(N3CCCCCC3)nc12,i,0.53,-5,i,i,i,i,i,i
Brc1ccc2ncnc(NCc3ccccc3)c2c1,i,0.65,-10,i,i,i,.,.,.
Cc1ccc(C)c(OCCC(=O)N2CCN(S(=O)(=O)c3ccc([N+](=O)[O-])cc3)CC2)c1,.,.,.,.,.,i,.,.,.
Cn1c(SCC(=O)N2CCCc3ccccc32)nc2cccnc21,i,-0.98,-13,i,i,i,.,.,.
C=CCN(C(=O)CC(NC(C)=O)c1ccccc1)c1nc(-c2ccc(S(C)(=O)=O)cc2)cs1 (stereo not given),i,-0.64,-14,i,i,i,.,.,.
Fc1ccccc1Cc1noc(CN2CCN(C/C=C/c3ccccc3)CC2)n1,i,-0.65,-14,i,i,i,i,i,i
CSc1nc(-c2ccco2)nn1S(C)(=O)=O,i,1.6,-6,i,i,i,.,.,.
COc1ccc(C(C(=O)NCc2ccccc2)N(Cc2cccnc2)C(=O)c2snc(C(N)=O)c2N)cc1OC (stereo not given),i,1.9,-21,i,i,i,.,.,.
CCCOC(=O)C[N+](C)(C)CCOC1CC2CCC1(C)C2(C)C (stereo not given),i,-0.06,-11,i,i,i,.,.,.
c1ccc(C[n+]2c(-c3ccccc3)csc2Nc2ccccc2)cc1,i,-0.94,-4,-8.7*,i,i,35%*,i,32%*
Cc1cccc(-n2nc(C(=O)c3ccco3)cc(-c3nc4ccccc4[nH]3)c2=N)c1,i,1.2,-23,i,10*,i,i,i,i
O=C(/C=C/c1ccc(Cl)cc1)NC(=S)Nc1ccc(CN2CCOCC2)cc1,i,0.2,-8,i,i,i,.,.,.
O=C(COC(=O)c1c2c(nc3ccccc13)/C(=C/c1cccc([N+](=O)[O-])c1)CCC2)NC1CCS(=O)(=O)C1 (stereo not given),i,-1.4,-7,i,i,i,.,.,.
c1ccc(Cc2noc(CN3CCN(Cc4ccc5c(c4)OCO5)CC3)n2)cc1,i,-1.1,-11,i,i,i,i,i,i
CN(CC(=O)NCCc1ccc(S(N)(=O)=O)cc1)CC(=O)Nc1ccccc1C(F)(F)F,.,.,.,.,.,i,.,.,.
COc1ccc(CN(Cc2cccn2C)S(=O)(=O)c2cccc(C(F)(F)F)c2)cc1,i,0.85,-10,-8.8*,6*,i,46%*,i,34%*
O=S(=O)(c1ccc(Cl)s1)N1CCN(Cc2ccccc2)CC1,i,-0.01,-7,i,i,i,i,i,i
CCSc1nnc(-c2ccccc2N=Cc2c(C)[nH]n(-c3ccccc3)c2=O)c(=O)[nH]1,i,-0.39,0,i,i,i,.,.,.
Cc1ccc(CN(C)C(=O)c2c(C)nn(-c3ccccc3)c2C)cc1,i,-0.39,0,i,i,i,i,i,i
CC(=O)Nc1cccc(-c2nc3ccccc3[nH]2)c1,i,-0.42,-20,i,i,i,.,.,.
SMILES,KCNQ1 act,Kir21 block,hERG protect,KCNK9 inh,KCNQ1 block,KCNK3 inh,KCNK9 inh conf,Kir2-1 spec,KCNK9 uninduced
CCCCOC(=O)Nc1cc(Cl)ccc1C,i,0.19,-9,-13*,i,i,32%*,i,i
CCc1cccc(CC)c1NC(=O)CN1CCc2cc(OC)c(OC)cc2C1,i,-0.02,-11,i,i,i,.,.,.
CCCOP(=O)(OCCC)C(Nc1ccc(C(=O)O)cc1)c1ccccc1 (stereo not given),i,-0.47,-3,i,i,i,.,.,.
C#CCn1c(S(=O)(=O)Cc2ccccc2Cl)nc(-c2ccccc2)c1-c1ccccc1,i,-0.14,-9,i,i,i,.,.,.
O=C(/C=C/c1ccco1)Oc1cc(Br)cc(/C=N/NC(=O)c2ccccc2O)c1,i,-0.61,-11,-14*,i,i,76%*,i,38%*
O=S(=O)(NCCN1CCCC1)c1ccc(C(F)(F)F)cc1,i,-0.69,-5,i,i,i,.,.,.
COc1cccc(OC)c1C(=O)Nc1cccc(NC(=O)c2cccs2)c1,i,0.04,-10,-11*,i,i,50%*,i,28%*
O=C1c2[nH]nc(-c3ccccc3O)c2C(c2cccc(O)c2)N1Cc1ccco1 (stereo not given),i,-0.55,-15,-8.4*,i,i,26%*,i,30%*
C/C(=N\NC(=S)NCCc1ccccc1)c1ccc(Cl)cc1,i,1.3,0,i,i,i,i,i,i
NS(=O)(=O)OCCCc1ccc(C(F)(F)F)cc1,i,0.02,-7,i,i,i,.,.,.
